Compound activity (PubChem)
Hits are enriched below; roughly 3.6% of the tested compounds scored in any of these assays.
ATG4B inhibitor: blocks human ATG4B protease cleavage of LC3 substrate; inhibition, % at 8.33 µM; AID 504462; hit rate 0.51% among 340,000; Q9Y4P1; ATG4B cleavage of LC3-PLA2, NBD-HPC fluorescence, 1 h; in the data active = inhibition above about 40%
SENP1 FRET inh: SENP1 (human) catalytic domain inhibition | Q9P0U3 | recombinant SENP1 catalytic domain, CyPet-SUMO1-YPet FRET cleavage | inhibition, % at 10 µM | hit rate 0.21% among 360,000 | AID 624204;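 active = inhibition at least 30% at 10 µM, raw YFP signal under a set limit, fluorescence ratio 0.5 to 1.5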;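 note: 0% = enzyme with DMSO and 100% = no enzyme wells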
Target sequence (Q9P0U3 419-644 limits assumed): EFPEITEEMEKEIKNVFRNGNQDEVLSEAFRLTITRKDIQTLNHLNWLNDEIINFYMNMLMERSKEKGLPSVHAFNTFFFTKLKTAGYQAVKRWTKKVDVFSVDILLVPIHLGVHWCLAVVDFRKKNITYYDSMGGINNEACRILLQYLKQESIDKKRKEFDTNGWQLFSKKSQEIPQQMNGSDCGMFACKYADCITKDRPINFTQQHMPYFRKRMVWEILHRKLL
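Test system: recombinant human SENP1 catalytic domain, His6-tagged / Medium: pH 8 Tris buffer with EDTA, NaCl, BME, BSA, NP40, catalase / Also added: SUMO1 FRET substrate flanked by Cypet and Ypet, 25 nM / Times: 50 min reaction at room temperature / Signal: FRET, CFP and YFP emission / Control set: no-enzyme low control and enzyme-plus-DMSO high control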
NadD block: NadD (S. aureus) enzyme inhibition; purified NadD enzyme, colorimetric absorbance read-out; inhibition, % at 20 µM; hit rate 0.78% among 360,000; AID 602399; in the data active = inhibition above about 26%
UCH37 inh: blocks the human deubiquitinase UCH37. hit rate 0.33% among 330,000. purified proteasome/UCH37, Ub-AMC cleavage fluorescence. inhibition, % (test concentration not listed). Q9Y5K5;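 active = mean inhibition over replicate wells above about 20%, limit read from the data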;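 note: 0% = compound-free wells with enzyme and 100% = wells lacking proteasome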
Target sequence (Q9Y5K5 whole entry, looked up): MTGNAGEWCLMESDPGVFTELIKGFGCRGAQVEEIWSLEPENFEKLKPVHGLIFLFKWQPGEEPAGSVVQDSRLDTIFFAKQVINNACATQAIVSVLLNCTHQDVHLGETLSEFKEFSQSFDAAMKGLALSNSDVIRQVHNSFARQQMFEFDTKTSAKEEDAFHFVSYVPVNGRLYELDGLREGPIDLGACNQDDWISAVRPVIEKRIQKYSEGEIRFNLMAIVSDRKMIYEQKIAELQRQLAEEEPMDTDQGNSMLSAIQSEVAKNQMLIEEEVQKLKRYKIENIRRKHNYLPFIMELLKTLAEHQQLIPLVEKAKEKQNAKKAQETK
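Material: human UCH37 enzyme supplied as purified proteasome complex / Amount: 0.15 nM proteasome as dispensed / Buffer or medium: pH 7.4 Tris-HCl (50 mM) with ovalbumin, ATP-MgCl2, DTT / Times: preincubation 30 min, reaction 25 min, room temperature / Technique: AMC fluorescence from Ub-AMC cleavage, excitation 355 nm, emission 460 nm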
NR3A LBD binder: modulators (binders) of human NR3A ligand-binding domain. AID 1259313. NR3A LBD differential scanning fluorimetry, Tm shift; 0% = protein alone, 100% = glycine-bound protein. Tm shift relative to glycine control, % at 25 µM. hit rate 2.5% among 340,000;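 active = melting temperature shift of at least 10% of the positive control shift, at one fixed dose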
Starred values were filed as active, the others as inactive; . = no result shown.

SMILES	ATG4B inhibitor	SENP1 FRET inh	NadD block	UCH37 inh	NR3A LBD binder
Nc1nn(-c2ccccc2)c(N)c1N=Nc1cccc(F)c1	38.1	6.2	4.4	8.2	10.8*
CCOc1cc(C=NNC(=O)C(=O)NCc2cccnc2)ccc1O	.	.	.	11.9	.
O=[N+]([O-])c1cc(C=NN2CCN(Cc3ccccc3)CC2)ccc1Cl	.	.	.	4.2	.
O=[N+]([O-])c1ccc(N/N=C/c2ccccc2O)cc1	-4.5	-24.1	-9.9	.	37.7*
COc1cc2nc(CN(CCC(C)C)Cc3nc4cc(OC)c(OC)cc4c(=O)[nH]3)[nH]c(=O)c2cc1OC	-7.6	-14.1	7.3	-2.1	10.9*
O=C(N/N=C/c1cccc(O)c1)c1ccc(NC(=O)c2cccc([N+](=O)[O-])c2)cc1	-24.1	0.5	14.8	.	27.5*
Cc1cccc(NC(=O)C2C3CCC4C(CCC32)C4(Cl)Cl)c1 (stereo not given)	-1.3	2.2	3.6	1.4	12.7*
COc1ccc(-n2nc3c(N4CCC(C(=O)NCc5ccccc5C)CC4)nnc(C)c3c2C)cc1	54.1*	5.8	4.6	-26.3	-1.1
Nc1cc2c(cc1Cl)-c1ccccc1C2=NO	-0.4	2.9	0.0	.	33.5*
C[n+]1c(-c2ccccc2)cc2c(=Cc3ccc([N+](=O)[O-])cc3)c3ccccc3n21	18.8	-2.6	10.7	.	14.0*
COCC(C)n1c(C)cc(C(=O)COC(=O)CN=C2NS(=O)(=O)c3ccccc32)c1C (stereo not given)	-11.5	0.3	-4.9	2.1	10.2*
CC(=O)Nc1ccc(-c2csc(NC(=O)CCCc3cccs3)n2)cc1	-16.9	-1.0	-2.1	7.0	19.2*
N#CC12CCCCC1CC1CCCCC1(C#N)N2Cc1ccccn1 (stereo not given)	-4.3	2.5	2.0	5.3	10.2*
O=C1c2ccc(Cl)cc2S(=O)(=O)c2cccc(C(=O)N3CCN(c4ncc(Br)cn4)CC3)c21	-12.3	0.8	11.8	0.9	0.7
O=C(CSC1=NS(=O)(=O)c2cc(Cl)ccc2N1)Nc1cccc(F)c1	-10.8	1.3	-6.3	0.0	19.5*
COc1cccc(C(=O)/C=C/Nc2cccc(O)c2)c1	-6.0	-56.6	0.0	-3.5	12.6*
Cc1cc(N/N=C/c2ccc([N+](=O)[O-])o2)nc2ccccc12	-27.9	-13.6	14.4	.	14.1*
O=C(Nc1ccc(Oc2ncnc3cc(Cl)ccc23)nc1)Nc1cccc(C(F)(F)F)c1	0.3	-2.2	15.5	3.4	97.9*
ON=C(CCc1ccccc1)c1ccc2c(c1)OCCO2	.	.	.	3.0	.
COc1cccc(/C=N/NC(=O)c2ccc(OCc3cccc(Br)c3)cc2)c1	-17.7	0.0	0.0	.	28.6*
Cc1ccc(C(=O)CCC(=O)Nc2ccc(Cl)c(S(=O)(=O)Nc3cccc(Cl)c3)c2)cc1	-1.2	2.1	6.7	1.9	24.1*
CC1C(=NO)CC(c2ccccc2)NC1c1ccccc1 (stereo not given)	.	.	.	2.0	.
CCCn1c(=O)c(C(=O)N/N=C/c2ccc(F)cc2)c(O)c2ccccc21	0.5	-0.5	19.6	.	19.5*
CC(=NOCC(=O)OCC(=O)NCc1ccccc1)c1ccc2c(c1)OCO2	.	.	.	1.8	.
O=C(N=Nc1c(O)n(Cc2ccccc2)c2ccccc12)c1cc2ccccc2cc1O	-1.2	3.6	39.6*	14.5	12.6*
SMILES	ATG4B inhibitor	SENP1 FRET inh	NadD block	UCH37 inh	NR3A LBD binder
CC1=NN(c2nc(-c3ccc(C)cc3)cs2)C(=O)C1N=Nc1cccc(O)c1 (stereo not given)	14.6	4.2	38.3*	4.9	11.6*
COc1ccccc1-c1ccc(/C=C2/C=C(CC(C)C)OC2=O)o1	-4.0	-37.4	17.1	-252.9	-28.0
O=C(CSc1nc2ccccc2s1)NNC(=S)Nc1ccc(Br)cc1	17.3	2.3	4.0	5.1	27.2*
Cc1ccc(-n2c(C)cc(C=NNC(=O)Cn3c4ccccc4c(=O)c4ccccc43)c2C)cc1	.	.	.	-19.2	.
COc1ccc(CCn2c(=N)c(C(=O)NCCN3CCOCC3)cc3c(=O)n4ccccc4nc32)cc1OC	-5.2	-43.2	-9.6	4.8	14.8*
Oc1ccccc1/C=N/Nc1nccnc1Cl	-14.4	0.9	-1.9	.	-15.3
Cc1cc(C)n(CCc2nc(-c3ccc(C(C)(C)C)cc3)cs2)n1	11.8	-2.2	4.6	4.9	11.5*
O=C(/C(=N\Nc1ccc(Br)cc1)Sc1nnnn1-c1ccccc1)c1ccccc1	4.6	1.5	2.0	.	20.1*
COc1cccc(C(=O)Nc2ccc3c(c2)C(=O)c2ccccc2C3=O)c1	0.3	3.8	0.3	5.2	15.9*
Cc1[nH]c2ccccc2c1C(=O)COC(=O)c1c(-c2ccccc2Cl)noc1C	1.7	0.7	-1.0	3.6	23.9*
CC(C)CC1NC(=O)N(CC(=O)Nc2ccc(-c3ccccc3)cc2)C1=O (stereo not given)	-16.3	0.2	-6.8	-0.6	13.1*
CC(=O)c1ccc(NC(=O)c2ccc(COc3ccccc3[N+](=O)[O-])o2)cc1	2.4	3.7	-5.5	1.9	12.6*
N#CC(=C(O)CN1CCN(c2ccccc2F)CC1)c1nc(-c2ccccc2)cs1	0.1	-5.5	10.6	0.6	-1.3
O=C(Nc1nc(-c2ccccn2)cs1)c1ccc(Cl)s1	4.1	1.4	-0.5	-8.8	19.2*
O=C(N/N=C/c1ccc(O)cc1O)c1ccc(CN2C(=O)c3cccc4cccc2c34)cc1	6.8	-29.0	43.6*	.	19.8*
CC(C)(C)c1cc[n+](C2=C([O-])c3ccccc3C(=O)/C2=N\S(=O)(=O)c2ccccc2)cc1	-2.3	2.8	-0.4	9.7	0.9
Cn1c(=O)[nH]c(=O)c2c1nc(N1CCCCC1)n2CC=NNC(=O)c1cc(Br)ccc1O	.	.	.	-8.4	.
Cc1ccc(C)c(Nc2nc(-c3cccnc3)cs2)c1	-6.2	3.3	0.2	0.8	20.2*
CC(C)C(=O)NC(c1ccco1)c1ccc2cccnc2c1O (stereo not given)	-4.6	-4.0	-1.7	-1.3	-1.0
O=C(/C=C\Nc1ccccc1Br)c1ccc2c(c1)OCO2	8.1	-37.1	-2.1	0.3	36.3*
O=c1[nH]c(C2CCCN(S(=O)(=O)c3ccccc3)C2)nc2c1nnn2Cc1ccccc1F (stereo not given)	-11.1	-1.7	7.3	-1.5	0.9
Cc1ccc(NS(=O)(=O)c2ccc(NC(=O)CSc3ccc(Cl)cc3)cc2)c(C)c1	-7.5	-0.1	4.5	2.1	22.6*
Cn1c(=NN=Cc2ccc(Cl)c([N+](=O)[O-])c2)sc2ccccc21	.	.	.	8.4	.
CC(=NNC(=O)c1cc(-c2ccc(C)s2)nc2ccccc12)c1cccnc1	.	.	.	-480.0	.
O=C(CSc1ccccc1)Nc1ccc(S(=O)(=O)Nc2ncccn2)cc1	-14.9	-0.3	8.1	2.5	-0.6
CON=CC1CCN(c2ncc(C(F)(F)F)cc2Cl)C1=O (stereo not given)	.	.	.	3.6	.
O=C(O)c1ccc(NS(=O)(=O)c2ccc(Cl)c(C(=O)Nc3ccccc3)c2)cc1	0.5	-0.8	-1.6	0.2	-1.6
COc1ccc(C(=O)Nn2c(SCc3ccc([N+](=O)[O-])cc3)nc3ccccc3c2=O)cc1	32.5	2.9	33.3*	-3.1	0.1
Nc1nonc1-n1nnc(C(=O)NN=Cc2cccc(Cl)c2)c1-c1ccc2c(c1)OCO2	.	.	.	3.3	.
